Compound activity as filed in PubChem BioAssay.
IMP-1 inhibitor – blocks Pseudomonas aeruginosa IMP-1 metallo-beta-lactamase; purified IMP-1, nitrocefin hydrolysis, epi-absorbance fluorescence; inhibition, % at 5.6 µM; 290,000 tested, 0.45% active; AID 1556;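 active means inhibition above the mean plus 3 SD of all compounds in the same screening run, cut at about 4.5% in these data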;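 further: 0% = IMP-1 with DMSO and 100% = DMSO wells lacking enzyme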
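System: purified IMP-1 / Input: IMP-1 dispensed at 0.2 nM / Medium: 50 mM HEPES pH 7.1, 50 µM ZnSO4, 0.05% Brij 35 / Timing: 15 min enzyme–compound preincubation, then 25 min nitrocefin reaction, 25 °C / Technique: plate fluorescence quenching by hydrolysis product, ex 480/em 530 nm / Repeats: singlicate testing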
FID counter – displaces DNA intercalator in HCV helicase counter-screen | 290,000 tested, 0.17% active | inhibition, % at 7.9 µM | DNA fluorescent intercalator displacement, fluorescence; in the data active means inhibition above about 37%;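 further: 0% = vehicle and 100% = reference compound; higher means more ethidium bromide displaced from hairpin DNA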
SUMO HTRF inh – blocks human SUMOylation mediated by UBC9 | inhibition, % at 35 µM | HTRF SUMOylation assay, SAE1/SAE2 + UBC9, in vitro | 290,000 tested, 0.36% active; in the data active means inhibition above about 50%, passing the limit was not always enough
Target sequence (P63279 whole entry, looked up): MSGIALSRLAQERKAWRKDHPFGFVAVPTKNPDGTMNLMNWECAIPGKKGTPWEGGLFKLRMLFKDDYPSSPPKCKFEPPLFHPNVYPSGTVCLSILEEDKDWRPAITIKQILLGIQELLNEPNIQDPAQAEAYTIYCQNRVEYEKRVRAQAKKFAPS
NALP1 yeast inh – inhibitors of NALP1 inflammasome in yeast | 280,000 tested, 0.61% active | S. cerevisiae NALP1/ASC/caspase-1 growth, X-gal OD620, 72 h | inhibition, % at 10 µM; in the data active means inhibition mostly above about 24%, no sharp cut-off; inactive means mostly below about 32%
VIM-2 inhibitor – inhibitors of Pseudomonas aeruginosa VIM-2 metallo-beta-lactamase. inhibition, % at 5.6 µM. purified VIM-2, nitrocefin hydrolysis, epi-absorbance fluorescence. 290,000 tested, 0.89% active;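 active means inhibition above the mean of all tested compounds plus 3 SD, cutoff set per screening run, cut at about 7.5% in these data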;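 further: red hydrolysis product quenches plate fluorescence so inhibitors raise well fluorescence; 0% = enzyme with DMSO and 100% = DMSO without enzyme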
SUMO Mot1 rescue – inhibitors of SUMOylation pathway: yeast Mot1-301 growth rescue; S. cerevisiae Mot1-301 growth rescue, ATP luminescence, 38.5C; percent above DMSO median, 100 means doubled; growth rescue, % at 18.8 µM; 320,000 tested, 1% active; AID 2716;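 active means every valid replicate shows activation above 250% relative to neutral control wells; inactive means the rest, any valid replicate at or below 250%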;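 further: OY570 slx delta 5 strain wells were the positive control but not used for scaling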
The depositor's hits bear a star; . = not tested or not shown. In the library only some 2.9% were active in any assay of this set; here they are far more common.

SMILES	IMP-1 inhibitor	FID counter	SUMO HTRF inh	NALP1 yeast inh	VIM-2 inhibitor	SUMO Mot1 rescue
COc1cccc2cc(C(=O)NCc3ccc(Cl)cc3)c(=O)oc12	-4	0	5	37*	-3	-8
CCN(CC)CCCNC(=O)/C=C/C(=O)O	-3	-2	15	15	-2	-11
CCN(CC)CC#CCC(C)(c1ccccc1)c1ccccc1	1	17	26	31*	0	62
Fc1ccc(CN(Cc2ccccc2)C(c2cccs2)c2nnnn2C2CCCCC2)cc1 (centres undefined)	-3	-10	-12	2	-2	162
O=C(N/N=C/C=C/c1ccc2c(c1)OCO2)c1ccc([N+](=O)[O-])cc1	-4	-1	21	0	-2	-8
O=C1SCCC1NS(=O)(=O)c1ccc([N+](=O)[O-])cc1 (centres undefined)	0	-11	7	-5	-5	23
COc1cc(OC)cc(C(=O)N2CCCC(Nc3ccc(F)cc3)C2)c1 (centres undefined)	0	-30	-11	0	3	-22
CC1CCN(CC(=O)NC(=O)NCc2ccccc2)CC1	-3	-7	10	18	-3	332*
CC1=NN(c2ccc(S(=O)(=O)O)cc2Cl)C(=O)C1	-1	7	83*	-4	-5	2
CN(C)/C=N/c1nc2nccc(-c3cccnc3)n2n1	-1	-1	65*	-23	0	19
Cc1ccc(S(=O)(=O)Nc2cc(=O)[nH]c(SCc3ccccc3Cl)n2)cc1	-1	0	14	30	0	11
O=C(CN1CCC(O)(c2ccc3c(c2)OCO3)CC1)N1CCOCC1	-1	-5	14	14	-1	2
O=C(CN1CCN(Cc2cccc3ccccc23)CC1)NCCc1ccccc1	-4	-8	0	27*	0	-11
CN1CCN(C2=C(NS(=O)(=O)c3ccccc3)C(=O)c3ccccc3C2=O)CC1	-4	20	29	-13	-5	0
NC(=O)C1CN(S(=O)(=O)c2ccc(Cl)cc2F)c2ccccc2O1 (centres undefined)	-3	-20	-10	15	-2	4
Cc1ccc(-c2cc(-c3ccco3)c3c(N)c(C(=O)NN)oc3n2)cc1	2	-15	55*	-9	0	-2
Cc1ccc2nc(N(CCCN(C)C)C(=O)c3ccc4c(c3)CCCC4)sc2c1	-4	22	-9	52*	-4	-14
CC(c1ccco1)N(C(=O)c1ccccc1NS(=O)(=O)c1cccc([N+](=O)[O-])c1)c1ccccn1 (centres undefined)	-3	-25	6	22	-4	7
O=C(/C=C(/c1ccc(Cl)cc1)n1cncn1)c1ccccc1	-1	-8	-4	30	-2	39
CC(C)(C)c1cc(N)n2nc(C(C)(C)C)cc2n1	0	4	6	5	1	112
O=C(COC(=O)c1cncc(Br)c1)NCc1ccco1	-3	-1	8	9	-4	414*
CCOc1ccc(-c2c(C(=O)N/N=C/c3ccc(O)cc3)nnn2-c2nonc2N)cc1	-1	-14	22	17	0	-31
CO/N=C/NC(=O)c1c(OC)ccnc1Oc1ccc(F)cc1	-1	71*	-24	-6	0	9
C=CCn1c(=N)c(C(=O)NCCCOC)cc2c(=O)n3cc(C)ccc3nc21	-5	3	6	12	11*	-1
O=c1c2ccccc2nc2n1C(CSCc1ccc(Cl)cc1)CS2 (centres undefined)	-2	-18	-9	36	-2	-1
SMILES	IMP-1 inhibitor	FID counter	SUMO HTRF inh	NALP1 yeast inh	VIM-2 inhibitor	SUMO Mot1 rescue
Cc1ccc(C2=NS(=O)(=O)N(C)C(C(=O)Nc3cc(C)n(CC(=O)N4CCCCC4)n3)=C2)cc1	-3	-41	.	33	-2	-6
NC(=NCCCCCCN=C(N)/N=C(\N)Nc1ccc(Cl)cc1)/N=C(\N)Nc1ccc(Cl)cc1	-3	59*	0	21	-2	-68
O=C(O)CCCNC(=O)c1ccccn1	-1	2	12	32	-1	2
CCC(NC(=O)COc1cc2c(c3oc(=O)c(C)c(C)c13)CCC(C)(C)O2)C(=O)O (centres undefined)	-3	-19	39	5	11*	-8
O=C(O)CN1C(=O)/C(=C\c2cccc(OC(=O)c3ccco3)c2)SC1=S	2	-8	-3	17	6	417*
Cc1ccc(CN2CCNC(=O)C2CC(=O)NC2CCCCCC2)o1 (centres undefined)	-2	-13	16	4	-2	347*
O=S(=O)(c1cccc2nsnc12)N1CCN(C/C=C\c2ccccc2)CC1	-3	-8	-19	9	-1	309*
CCOC(=O)c1cc(-c2ccncc2)nc2c1c(C)nn2C	0	-12	38	3	8.2*	4
O=C(NCCS(=O)(=O)N1CCc2ccccc2C1)c1ccccc1	.	.	.	.	.	-3
CC(CN1CCCCC1)C(=O)NNC(=O)C12CC3CC(CC(C3)C1)C2 (centres undefined)	-4	2	6	-19	-2	0
O=C(CSCc1ccc(F)cc1)NCc1ccc(F)cc1	-4	-8	4	28*	-4	-4
NC1=NC(=O)/C(=C/c2cccc(F)c2)S1	-1	-1	6	-4	-1	-3
Cn1c(CC(=O)Nc2ccccc2Cl)nnc1SCC(=O)NC1CCCCC1	0	-18	7	22	2	-25
CCCN1CCN(CCCNC(=O)c2cc3c(=O)[nH]c4ccc(C)cc4c3s2)CC1	-4	4	12	16	6	-21
Cc1csc(C(=O)O)c1NC(=O)c1ccc(F)cc1	-2	-4	26	-5	-1	-8
COc1ccc2cc(C(=O)N3CCCC(Nc4ccc(F)cc4)C3)n(C)c2c1 (centres undefined)	-3	-24	-1	35*	-4	10
CCOC(=O)c1c(NC(=O)c2cccc(N3C(=O)CCC3=O)c2)sc2c1CCN(CC)C2	-1	5	14	21	7.9*	3
CCOC(=O)C1CCN(C(=O)Nc2ccc3c(c2)nc(C)n3C)CC1	-7	0	12	-4	-3	-4
Cn1c(=O)[nH]c(=O)c2c1nc([N+](=O)[O-])n2Cc1ccccc1	-2	-1	-6	-11	-4	24
COc1ccc(OC)c(S(=O)(=O)N(C)CC(=O)N2CCN(c3ccccc3F)CC2)c1	17*	-35	-7	44	0	-5
O=C(CC1(O)C(=O)N(Cc2cccc3ccccc23)c2ccccc21)c1cccnc1 (centres undefined)	-3	-13	-1	-12	-3	7
CSCC[C@H](NC(=O)C1CCN(S(=O)(=O)c2ccc(C)cc2)CC1)C(=O)NCc1ccco1	5.9*	-25	4	-13	-2	-10
